Measured values gathered from unrelated publications.
Protocols differ between the studies behind these lines.
CDK9: Cyclin-dependent kinase 9 (CDK9, Homo sapiens, UniProt P50750)
CDK1: Cyclin-dependent kinase 1 (CDK1, Homo sapiens, UniProt P06493)

The inhibition of COc1cc(Br)cc(C2NC(=O)NC(C)=C2C(=O)OCc2ccccc2)c1O (stereo not shown) is reported as over 60% (Voltage-dependent T-type calcium channel subunit alpha-1H (CACNA1H, Homo sapiens, UniProt O95180); ion current, inhibitor, patch clamp; HEK293; 10 µM).
The inhibition of CC(C)(C)c1cnc(CSc2cnc(NC(=O)C3CCN(C(=O)CCCCCCCCCCN4Cc5cc6c(cc5C4)C(=O)N(C4CCC(=O)NC4=O)C6=O)CC3)s2)o1 (stereo not shown) is reported as 89.1% (CDK9; protein level, degrader, western blot; TC-71; 25 nM).
Cc1cc2c(C(N)=O)c(N)n(-c3c(C)ccc(O)c3C)c2nc1C gave an inhibition of 101% (Proto-oncogene tyrosine-protein kinase Src (SRC, Homo sapiens, UniProt P12931); enzyme activity, inhibitor, TR-FRET; 10 µM).
CC(C)(C)c1cnc(CSc2cnc(NC(=O)C3CCN(C(=O)CCCCCN4Cc5cc6c(cc5C4)C(=O)N(C4CCC(=O)NC4=O)C6=O)CC3)s2)o1 (stereo not shown) gave an inhibition of 93.4% (CDK9; protein level, degrader, western blot; TC-71; 25 nM).
The Dmax of C[C@]1(O)CCCN(c2nc(Nc3ccc(S(=O)(=O)N[C@H]4CC[C@H](CN5CCN(c6ccc(C7CCC(=O)NC7=O)cc6F)CC5)CC4)cc3F)ncc2C(F)(F)F)C1 (stereo partly shown) is reported as 82% (CDK1; protein level, degrader, western blot; TOV21G).
CN1C(=O)CCC(N2C(=O)c3cc4c(cc3C2=O)CN(CCCCCCCC(=O)N2CCC(C(=O)Nc3ncc(SCc5ncc(C(C)(C)C)o5)s3)CC2)C4)C1=O (stereo not shown) gave an inhibition of 5.1% (CDK9; protein level, degrader, western blot; TC-71; 25 nM).
C#Cc1cc(-c2cc(Nc3nc(N[C@@H](C)c4ccc(F)cn4)ncc3Cl)n[nH]2)ccc1C=O gave an inhibition of 80.2% (Phosphorylase b kinase gamma catalytic chain, skeletal muscle/heart isoform (PHKG1, Homo sapiens, UniProt Q16816); enzyme activity, inhibitor; 0.2 µM).
With C1=C/COCc2cc(ccc2OCCN2CCCC2)Nc2nccc(n2)-c2cccc(c2)COC/1 the remaining signal was 73% (Dual specificity mitogen-activated protein kinase kinase 7 (MAP2K7, Homo sapiens, UniProt O14733); cell-free assay; 0.1 µM).
The remaining binding of CCCCC(=O)Nc1ccc(-c2ccc3ncn(CCC)c(=O)c3c2)cn1 is reported as 100% (Serine/threonine-protein kinase Sgk2 (SGK2, Homo sapiens, UniProt Q9HBY8); binding, competition with immobilised ligand; 0.5 µM).
COc1ccc2oc(-c3ccc4nc(N)oc4c3)c/c(=N\c3ccccc3NC(=O)CCN)c2c1 gave a remaining signal of 90% (Proto-oncogene tyrosine-protein kinase Src (SRC, Homo sapiens, UniProt P12931, T341M); cell-free assay; 1 µM).
With C[C@]1(O)CCCN(c2nc(Nc3ccc(S(=O)(=O)N[C@@H]4CCN(CC5CCN(c6ccc(C7CCC(=O)NC7=O)cc6F)CC5)C[C@H]4F)cc3F)ncc2C(F)(F)F)C1 (stereo partly shown) the Dmax was 26% (CDK1; protein level, degrader, western blot; TOV21G).
With NC/C(=C\F)COc1cccc(Cn2c(=S)[nH]c(=O)c3[nH]cnc32)c1 the remaining activity was -4.18% (Myeloperoxidase (Mus musculus, UniProt P11247); enzyme activity, inhibitor; 10 µM).
The activity vs control of CC(=O)ON=C1C=CC(=C(C#N)c2ccccc2)C=C1 is reported as 99% (Dual specificity protein kinase CLK1 (Clk1, Mus musculus, UniProt P22518); enzyme activity, inhibitor, ADP detection; 20 µM).
